The source of these data is PubChem BioAssay.

The term viability denotes a read-out of living cells in per cent, often relative to untreated cells. As a reminder, the inhibition is the relative decrease from the control value, in per cent.

Each structure is given as a SMILES string. Active and inactive are the calls of the source.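 How the source made its calls, unless noted: active means Her2 level under about 52% in both replicate screens, with viability over 70% of control (limit read from the data); inconclusive means Her2 under the limit in one screen only, or viability under 70%; inactive means Her2 level above the set limit.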

Test [1] in a line: Her2 expression decrease, cell viability multiplex – SKBR3 breast tumor cells, AlphaScreen, ATP viability, primary screen (AID 461).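 On Her2 level: lower value means less Her2 protein in the cells.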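 On viability: percent of carrier control wells set as 100% viability.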 The following applies: SKBR3 Her2 protein level, 18-24 h, measured here: SKBR3 viability, ATP luminescence, at 10 µM. Background: Alpha assays give light when donor and acceptor beads are brought close together.
For test [2], the target named is Receptor tyrosine-protein kinase erbB-2 (Homo sapiens) (UniProt P04626). The description is as above. The following applies: 18-24 h, at 10 µM, stronger effect = lower value.
Receptor tyrosine-protein kinase erbB-2 (Homo sapiens), sequence (P04626 whole entry, looked up): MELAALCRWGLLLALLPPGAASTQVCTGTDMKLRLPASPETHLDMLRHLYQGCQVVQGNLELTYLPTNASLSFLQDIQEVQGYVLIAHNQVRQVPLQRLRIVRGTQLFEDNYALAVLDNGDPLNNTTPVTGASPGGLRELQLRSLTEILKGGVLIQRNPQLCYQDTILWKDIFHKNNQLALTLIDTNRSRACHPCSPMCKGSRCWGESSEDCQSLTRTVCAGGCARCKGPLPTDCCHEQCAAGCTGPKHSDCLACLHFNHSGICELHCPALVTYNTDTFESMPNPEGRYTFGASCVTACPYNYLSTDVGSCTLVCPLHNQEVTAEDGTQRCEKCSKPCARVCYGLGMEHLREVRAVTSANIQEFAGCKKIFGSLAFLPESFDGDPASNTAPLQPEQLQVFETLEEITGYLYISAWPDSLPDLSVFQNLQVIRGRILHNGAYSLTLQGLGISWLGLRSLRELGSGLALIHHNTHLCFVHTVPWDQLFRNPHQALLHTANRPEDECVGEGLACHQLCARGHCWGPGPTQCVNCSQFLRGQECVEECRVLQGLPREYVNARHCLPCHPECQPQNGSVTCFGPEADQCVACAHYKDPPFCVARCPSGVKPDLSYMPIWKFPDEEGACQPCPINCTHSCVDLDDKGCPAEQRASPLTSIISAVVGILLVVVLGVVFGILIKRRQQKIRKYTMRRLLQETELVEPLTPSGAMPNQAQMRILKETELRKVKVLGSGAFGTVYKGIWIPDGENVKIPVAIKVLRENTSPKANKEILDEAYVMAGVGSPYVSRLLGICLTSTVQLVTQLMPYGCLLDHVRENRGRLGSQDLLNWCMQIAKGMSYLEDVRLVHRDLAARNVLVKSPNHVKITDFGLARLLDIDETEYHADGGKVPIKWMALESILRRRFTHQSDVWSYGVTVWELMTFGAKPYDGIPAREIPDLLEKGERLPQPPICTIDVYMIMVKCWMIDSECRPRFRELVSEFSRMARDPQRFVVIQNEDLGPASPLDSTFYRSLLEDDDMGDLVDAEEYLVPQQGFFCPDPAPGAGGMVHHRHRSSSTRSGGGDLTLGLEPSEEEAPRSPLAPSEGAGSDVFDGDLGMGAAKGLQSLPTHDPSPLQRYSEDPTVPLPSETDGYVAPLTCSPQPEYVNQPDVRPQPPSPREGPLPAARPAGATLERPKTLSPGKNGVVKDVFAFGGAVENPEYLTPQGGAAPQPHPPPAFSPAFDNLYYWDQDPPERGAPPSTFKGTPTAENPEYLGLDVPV
The nature of test [3]: reduced viability of SK-BR-3 breast cancer cells – cell-based, 24 h, human, pilot screen (AID 572;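 active means viability at or below 10% of carrier control in both of two separate runs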;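 further: compound exposure lasted between 18 and 24 h rather than exactly 24 h; 100% = carrier-treated control wells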). The following applies: SK-BR-3 viability, CellTiter-Glo luminescence, at 10 µM, stronger effect = lower value.
Test [4] can be described thus: HUVEC growth inhibition – cell-based, human, primary screen (AID 575;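 active means viability at or below 30% in both replicate assays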;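 further: 100% = median of untreated cell wells with 0.1% DMSO on each plate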). The following applies: HUVEC proliferation, CellTiter-Glo luminescence, 72 h; at 10 µM; stronger effect = lower value. In outline: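 material = primary HUVEC, no more than 12 passages | input = 1250 cells per well | controls = vehicle and MePR control wells | measured by = CTG luminescence | times = 72 h compound incubation | format = collagen-coated 384-well format | read-out = % viability vs DMSO wells | doses = single 10 µM dose, 0.1% DMSO, from 5x medium stock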
(In general: Cellular ATP, detected with luciferase, serves as a proxy for viable cell number.)

A short description of test [5]: H69AR cell proliferation blockers – human, duplicate replicates, primary screen (AID 580;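 active means viability at or under a set limit in both replicates, limit being median viability minus 3 SD, cut at about 48% in these data, passing the limit was not always enough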;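 further: 100% = mean luminescence of untreated wells and 0% = no signal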). The following applies: H69AR lung tumor cells viability, ATP luminescence, 72 h; at 10 µM; stronger effect = lower value.
A short description of test [6]: MRP1 drug-resistance reversers in H69AR cells – cell-based, doxorubicin co-treatment, pilot screen (AID 601;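 active means viability loss from added drug above about 55%, and viability with drug at most 40%, in both replicates, limit read from the data, passing the limit was not always enough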). The following applies: CellTiter-Glo, 72 h, at 10 µM; for differential viability (reversal): stronger effect = higher value.
The nature of test [7]: yeast transport mutant growth inhibition pilot in 384-well plates, post-Golgi transport modulator project (AID 636; in the data active means inhibition above about 31%). The following applies: absorbance 615 nm, about 18 h, stronger effect = higher value.
The nature of test [8]: growth suppression of yeast trafficking mutant, preliminary HTS, modulators of trafficking downstream of Golgi apparatus project, 1536-format plate, OD 615 nm (AID 637; in the data active means inhibition above about 30%). The following applies: yeast transport mutant growth, absorbance 615 nm, 18 h; stronger effect = higher value.
[9] abbreviates: H69AR cells + 2 uM doxorubicin, measured here: viability with 2 uM doxorubicin, stronger effect = lower value.
[10] abbreviates: H69AR cells, compound alone cytotoxicity.

`Cn1c(=O)c2c(nc(NCc3ccco3)n2C/C=C/c2ccccc2)n(C)c1=O`: the viability is 100% in test [1]; 100% (inactive) in test [3]; 89.3% (inactive) in test [4]; 101% (inactive) in test [5]; 96.1% in test [6] (setting [9]); 101% in test [6] (setting [10]). Also, the Her2 level in test [2] is 84.5% (inactive). The differential viability (reversal) in test [6] (H69AR cells + 2 uM doxorubicin) was 5.26% (inactive). The inhibition is -1.69% (inactive) in test [7] and 0.16% (inactive) in test [8].
Regarding `O=C(Nc1ccc(S(=O)(=O)N2CCc3ccccc32)cc1)c1ccc2c(c1)OCO2`, the viability in test [1] was 77%; in test [3], 77% (inactive); in test [4] it was 76.7% (inactive); in test [5], 103% (inactive); in test [6] (setting [9]) it was 100%; in test [6] (setting [10]) it was 103%. Besides, in test [2], the Her2 level is 75.5% (inactive). In test [6] (H69AR cells + 2 uM doxorubicin), the differential viability (reversal) is 2.24% (inactive). Also, the inhibition in test [7] was 3.51% (inactive); in test [8], -8.73% (inactive).
With `CC(C)c1nc(N2CCN(C(=O)c3ccco3)CC2)c2c3c(sc2n1)CCCC3`, the viability in test [1] is 76.5%; in test [3], 76.5% (inactive); in test [4], 66.4% (inactive); in test [5], 79.5% (inactive); in test [6] (setting [9]), 78.5%; in test [6] (setting [10]) it was 79.5%. Besides, the Her2 level in test [2] was 94% (inactive). Besides, in test [6] (H69AR cells + 2 uM doxorubicin), the differential viability (reversal) was 1.06% (inactive). Further, the results for the inhibition in test [7] and in test [8] were -0.53% (inactive) and 20.9% (inactive), respectively.
On to `COc1ccccc1C1/C(=C(/O)c2ccccc2)C(=O)C(=O)N1CC(C)C` (stereo not given), for which the viability is 104% in test [1]; 104% (inactive) in test [3]; 81.4% (inactive) in test [4]; 82.1% (inactive) in test [5]; 84.4% in test [6] (setting [9]); 82.1% in test [6] (setting [10]). Also, in test [2], the Her2 level is 89.5% (inactive). In test [6] (H69AR cells + 2 uM doxorubicin), the differential viability (reversal) is -2.33% (inactive). For the same compound, the values for the inhibition in test [7] and in test [8] were -2.47% (inactive) and 5.24% (inactive), respectively.
On to `Cc1ccc(-c2nnc(SCC(=O)N3CC(C)CC(C)C3)o2)cc1C` (stereo not given), for which the viability in test [1] is 97%; in test [3], 97% (inactive); in test [4], 71.4% (inactive); in test [5] it was 90.7% (inactive); in test [6] (setting [9]), 92.7%; in test [6] (setting [10]), 90.7%. Moreover, the Her2 level in test [2] was 106% (inactive). In addition, the differential viability (reversal) in test [6] (H69AR cells + 2 uM doxorubicin) is -2.04% (inactive). The inhibition in test [7] was -2.13% (inactive); in test [8] it was -4.75% (inactive).
Turning to `CC(=O)C1=C(C)OC(N)=C(C#N)C1c1ccncc1` (stereo not given), the viability in test [1] is 133%; in test [3], 133% (inactive); in test [4], 115% (inactive); in test [5], 93.2% (inactive); in test [6] (setting [9]), 84.8%; in test [6] (setting [10]), 93.2%. Besides, in test [2], the Her2 level was 80.5% (inactive). Also, the differential viability (reversal) in test [6] (H69AR cells + 2 uM doxorubicin) is 8.39% (inactive). Further, the inhibition in test [7] was -5.6% (inactive); in test [8], 5.41% (inactive).
For `CCCn1c(SCC(=O)NC(C)(C)C)nnc1C(C)C`, the viability in test [1] was 110%; in test [3] it was 110% (inactive); in test [4], 95.9% (inactive); in test [5], 93% (inactive); in test [6] (setting [9]) it was 89.1%; in test [6] (setting [10]), 93%. In test [2], the Her2 level was 79.5% (inactive). Also, the differential viability (reversal) in test [6] (H69AR cells + 2 uM doxorubicin) was 3.9% (inactive). Moreover, the figures for the inhibition in test [7] and in test [8] were -4.32% (inactive) and 17.6% (inactive), respectively.
For `CSc1ccccc1C(=O)NC1CC2CCC1C2` (stereo not given), the viability in test [1] is 102%; in test [3], 102% (inactive); in test [4], 92.9% (inactive); in test [5], 94.8% (inactive); in test [6] (setting [9]), 87.2%; in test [6] (setting [10]), 94.8%. In addition, the Her2 level in test [2] was 89.5% (inactive). Moreover, the differential viability (reversal) in test [6] (H69AR cells + 2 uM doxorubicin) is 7.59% (inactive). In addition, the inhibition in test [7] was -5.33% (inactive); in test [8], 5.65% (inactive).
In the case of `O=C(NCc1cccs1)C1CC(c2ccccc2O)=NO1` (stereo not given), the viability in test [1] is 74%; in test [3], 74% (inactive); in test [4], 63.4% (inactive); in test [5] it was 104% (inactive); in test [6] (setting [9]), 87.3%; in test [6] (setting [10]) it was 104%. For the same compound, the Her2 level in test [2] was 78.5% (inactive). Further, the differential viability (reversal) in test [6] (H69AR cells + 2 uM doxorubicin) is 16.5% (inactive). The results for the inhibition in test [7] and in test [8] were -3.73% (inactive) and -0.33% (inactive), respectively.
As for `CN(C)Cc1cn(CCC(=O)O)c2ccccc12`, the viability in test [1] was 96%; in test [3], 96% (inactive); in test [4], 88.5% (inactive); in test [5], 101% (inactive); in test [6] (setting [9]) it was 98.2%; in test [6] (setting [10]), 101%. Moreover, the Her2 level in test [2] was 106% (inactive). Also, in test [6] (H69AR cells + 2 uM doxorubicin), the differential viability (reversal) is 2.96% (inactive). Also, the inhibition in test [7] was -1.22% (inactive); in test [8], -1.8% (inactive).
In the case of `CC(=O)NC1CC2CCCC(C1)N2CC(=O)Nc1ccccc1` (stereo not given), the viability in test [1] was 95.5%; in test [3], 95.5% (inactive); in test [4], 88.9% (inactive); in test [5] it was 96.7% (inactive); in test [6] (setting [9]), 85.2%; in test [6] (setting [10]) it was 96.7%. For the same compound, the Her2 level in test [2] is 97% (inactive). Further, the differential viability (reversal) in test [6] (H69AR cells + 2 uM doxorubicin) is 11.4% (inactive). The inhibition in test [7] was 0.13% (inactive); in test [8] it was -6.98% (inactive).
Turning to `COc1ccc(C(=O)CSc2nc(C)cc(=O)[nH]2)cc1`, the viability in test [1] is 99.5%; in test [3], 99.5% (inactive); in test [4], 99.7% (inactive); in test [5], 101% (inactive); in test [6] (setting [9]) it was 91.4%; in test [6] (setting [10]), 101%. Besides, the Her2 level in test [2] was 87.5% (inactive). Further, the differential viability (reversal) in test [6] (H69AR cells + 2 uM doxorubicin) was 10% (inactive). Further, the inhibition in test [7] was -3.2% (inactive); in test [8] it was 2.1% (inactive).
For `Cc1nn(-c2ccccc2)c2c1C(=O)NC(=O)C(C)(C)C2`, the viability in test [1] is 96.5%; in test [3] it was 96.5% (inactive); in test [4], 105% (inactive); in test [5] it was 97.3% (inactive); in test [6] (setting [9]), 81.1%; in test [6] (setting [10]), 97.3%. Further, in test [2], the Her2 level was 88.5% (inactive). Moreover, in test [6] (H69AR cells + 2 uM doxorubicin), the differential viability (reversal) is 16.2% (inactive). In addition, the inhibition in test [7] was -4.08% (inactive); in test [8], -1.27% (inactive).
Regarding `CCOc1ccccc1N1CCN(c2nc3ccccc3nc2C(C#N)C(=O)OC)CC1` (stereo not given), the viability in test [1] was 74%; in test [3] it was 74% (inactive); in test [4], 71.7% (inactive); in test [5], 83.9% (inactive); in test [6] (setting [9]) it was 88.5%; in test [6] (setting [10]), 83.9%. The Her2 level in test [2] is 78% (inactive). Further, the differential viability (reversal) in test [6] (H69AR cells + 2 uM doxorubicin) is -4.64% (inactive). In addition, the inhibition was 1.45% (inactive) in test [7] and -2.1% (inactive) in test [8].
Regarding `COc1ccccc1C(O)P(=O)(OC(C)C)c1ccc(N(C)C)cc1` (stereo not given), the viability was 101% in test [1]; 101% (inactive) in test [3]; 104% (inactive) in test [4]; 98.1% (inactive) in test [5]; 86.5% in test [6] (setting [9]); 98.1% in test [6] (setting [10]). Moreover, the Her2 level in test [2] is 120% (inactive). In addition, the differential viability (reversal) in test [6] (H69AR cells + 2 uM doxorubicin) was 11.6% (inactive). Besides, the figures for the inhibition in test [7] and in test [8] were -6.53% (inactive) and -5% (inactive), respectively.
